According to ChEMBL document CHEMBL1135464, “3-Aryl-2-quinolone derivatives: synthesis and characterization of in vitro and in vivo antitumor effects with emphasis on a new therapeutical target connected with cell migration” (J Med Chem, 2002):
Calls of active or inactive are those of the source. The calls are words filed in the database; no cut-off is given here.

Tests used:
[1] = test system: T-24; experiment: (§1) Cytotoxicity against T24 bladder cell lines using MTT colorimetric assay; NE is no effect at 1x 10 E-5; format: functional, cell-based; conditions: Homo sapiens
How it was run: (§2)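 Human tumour lines from ATCC were grown at 37 °C in sealed dishes in MEM with 5% FCS. Cells were seeded at 40000 cells/mL in 96-well plates and left 24 h to plate. Each drug was then tested at six concentrations from 10^-5 to 10^-9 M. Growth was read by colorimetric MTT assay.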

[2] = test system: U373 MG; experiment: (§3) Cytotoxicity against U-373 MG glioblastomas using MTT colorimetric assay; NE is no effect at 1x 10 E-5; format: functional, cell-based; conditions: Homo sapiens; U-373MG ATCC; how it was run: as §2
[3] = Evaluated in vivo for maximum tolerated dose and found to be nontoxic; format: ADME, organism-based
[4] = test system: J82; experiment: (§4) Cytotoxicity against J82 bladder cell lines using MTT colorimetric assay; NE is no effect at 1x 10 E-5; format: functional, cell-based; conditions: Homo sapiens; how it was run: as §2
[5] = test system: A549; experiment: (§5) Cytotoxicity against A549 nonsmall lung cell line using MTT colorimetric assay; NE is no effect at 1x 10 E-5; format: functional, cell-based; conditions: Homo sapiens; how it was run: as §2
[6] = test system: A-427; experiment: (§6) Cytotoxicity against A-427 nonsmall lung cell line using MTT colorimetric assay; NE is no effect at 1x 10 E-5; format: functional, cell-based; conditions: Homo sapiens; how it was run: as §2
[7] = test system: LoVo; experiment: (§7) Cytotoxicity against LoVo colon cell line using MTT colorimetric assay; NE is no effect at 1x 10 E-5; format: functional, cell-based; conditions: Homo sapiens; how it was run: as §2
[8] = test system: A 172; experiment: (§8) Cytotoxicity against A-172 glioblastomas using MTT colorimetric assay; NE is no effect at 1x 10 E-5; format: functional, cell-based; conditions: Homo sapiens; how it was run: as §2
[9] = test system: PC-3; experiment: (§9) Cytotoxicity against prostate cell line PC-3 using MTT colorimetric assay; NE is no effect at 1x 10 E-5; format: functional, cell-based; conditions: Homo sapiens; how it was run: as §2
[10] = test system: T47D; experiment: Cytotoxicity against Breast cancer cell line T-47D using MTT colorimetric assay; NE is no effect at 1x 10 E-5; format: functional, cell-based; conditions: Homo sapiens; how it was run: as §2
[11] = test system: HCT-15; experiment: Cytotoxicity against HCT-15 colon cell line using MTT colorimetric assay; NE is no effect at 1x 10 E-5; format: functional, cell-based; conditions: Homo sapiens; how it was run: as §2
[12] = test system: MCF7; experiment: (§10) Cytotoxicity against Breast cancer cell line MCF-7 using MTT colorimetric assay; NE is no effect at 1x 10 E-5; format: functional, cell-based; conditions: Homo sapiens; how it was run: as §2
[13] = test system: U-87 MG; experiment: (§11) Cytotoxicity against U-87 MG glioblastomas using MTT colorimetric assay; NE is no effect at 1x 10 E-5; format: functional, cell-based; conditions: Homo sapiens; U-87MG ATCC; how it was run: as §2
[14] = test system: Mus musculus; experiment: Evaluated in vivo for maximum tolerated dose (MTD/8) using MXT mouse mammary adenocarcinoma model
[15] = test system: Mus musculus; experiment: Evaluated in vivo for maximum tolerated dose (MTD/2) using MXT mouse mammary adenocarcinoma model ( highly toxic)
[16] = test system: Mus musculus; experiment: Evaluated in vivo for maximum tolerated dose (MTD/16) using MXT mouse mammary adenocarcinoma model ( ineffective); format: ADME, organism-based
How it was run: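 MXT-HS hormone-sensitive mammary adenocarcinoma maintained by monthly s.c. transplantation in 6-week-old female B6D2F1 mice. Doses are set as fractions of the MTD. Drugs given i.p.; ETO and DOX 9 times, the quinolone 20 times. Nine mice per group. Tumor area (mm2) is the product of the two largest perpendicular caliper diameters, measured weekly. Mean ± SEM; Mann-Whitney test.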

[17] = test system: Mus musculus; experiment: Evaluated in vivo for maximum tolerated dose (MTD/4) using MXT mouse mammary adenocarcinoma model
[18] = test system: PC-3; experiment: Cytotoxicity against prostate cell line PC-3 using MTT colorimetric assay; format: functional, cell-based; conditions: Homo sapiens; how it was run: as §2
[19] = test system: A-427; experiment: Cytotoxicity against A-427 nonsmall lung cell line using MTT colorimetric assay; format: functional, cell-based; conditions: Homo sapiens; how it was run: as §2
[20] = test system: LoVo; experiment: Cytotoxicity measured on LoVo colon cell line using MTT colorimetric assay; format: functional, cell-based; conditions: Homo sapiens; how it was run: as §2
[21] = test system: A549; experiment: Cytotoxicity against A549 nonsmall lung cell line using MTT colorimetric assay; format: functional, cell-based; conditions: Homo sapiens; how it was run: as §2
[22] = test system: J82; experiment: Cytotoxicity against J82 bladder cell lines using MTT colorimetric assay; format: functional, cell-based; conditions: Homo sapiens; how it was run: as §2
[23] = test system: A 172; experiment: Cytotoxicity against A-172 glioblastomas using MTT colorimetric assay; format: functional, cell-based; conditions: Homo sapiens; how it was run: as §2
[24] = test system: U373 MG; experiment: Cytotoxicity against U-373 MG glioblastomas using MTT colorimetric assay; format: functional, cell-based, U-373MG ATCC; conditions: Homo sapiens; how it was run: as §2
[25] = test system: T47D; experiment: Cytotoxicity against Breast cancer cell line T-47D using MTT colorimetric assay; format: functional, cell-based; conditions: Homo sapiens; how it was run: as §2
[26] = test system: U-87 MG; experiment: Cytotoxicity against U-87 MG glioblastomas using MTT colorimetric assay; format: functional, cell-based, U-87MG ATCC; conditions: Homo sapiens; how it was run: as §2
[27] = test system: HCT-15; experiment: Cytotoxicity against HCT-15 colon cell line using MTT colorimetric assay at 1x 10 E-5; format: functional, cell-based; conditions: Homo sapiens; how it was run: as §2
[28] = test system: T-24; experiment: Cytotoxicity against T24 bladder cell lines using MTT colorimetric assay; format: functional, cell-based; conditions: Homo sapiens; how it was run: as §2
[29] = test system: MCF7; experiment: Cytotoxicity against Breast cancer cell line MCF-7 using MTT colorimetric assay; format: functional, cell-based; conditions: Homo sapiens; how it was run: as §2
[30] = test system: HCT-15; experiment: Cytotoxicity against HCT-15 colon cell line using MTT colorimetric assay a; NE is no effect at 1x 10 E-5; format: functional, cell-based, Homo sapiens; how it was run: as §2
[31] = test system: A-427; experiment: as §6; format: functional, cell-based, Homo sapiens; how it was run: as §2
[32] = test system: T-24; experiment: as §1; format: functional, cell-based, Homo sapiens; how it was run: as §2
[33] = test system: J82; experiment: as §4; format: functional, cell-based, Homo sapiens; how it was run: as §2
[34] = test system: T47D; experiment: Cytotoxicity against Breast cancer cell line T-47D using MTT colorimetric assay at 1x 10 E-5; NE is no effect at 1x 10 E-5; format: functional, cell-based, Homo sapiens; how it was run: as §2
[35] = test system: U373 MG; experiment: as §3; format: functional, cell-based, Homo sapiens; conditions: u-373mg atcc; how it was run: as §2
[36] = test system: PC-3; experiment: as §9; format: functional, cell-based, Homo sapiens; how it was run: as §2
[37] = test system: MCF7; experiment: as §10; format: functional, cell-based, Homo sapiens; how it was run: as §2
[38] = test system: LoVo; experiment: as §7; format: functional, cell-based, Homo sapiens; how it was run: as §2
[39] = test system: U-87 MG; experiment: as §11; format: functional, cell-based, Homo sapiens; conditions: u-87mg atcc; how it was run: as §2
[40] = test system: A549; experiment: as §5; format: functional, cell-based, Homo sapiens; how it was run: as §2
[41] = test system: A 172; experiment: as §8; format: functional, cell-based, Homo sapiens; how it was run: as §2
[42] = test system: MCF7; experiment: Cytotoxicity against Breast cancer cell line MCF-7 using MTT colorimetric assay at 1x 10 E-5; format: functional, cell-based; conditions: Homo sapiens; how it was run: as §2
[43] = test system: HCT-15; experiment: Cytotoxicity against HCT-15 colon cell line using MTT colorimetric assay; format: functional, cell-based; conditions: Homo sapiens; how it was run: as §2

COc1ccc(-c2cc3c(OC)cc(OC)cc3nc2S)cc1
Cytotoxicity [1]: inactive
Cytotoxicity [2]: inactive
MTD [3]: 160 mg/kg
Cytotoxicity [4]: inactive
Cytotoxicity [5]: inactive
Cytotoxicity [6]: inactive
Cytotoxicity [7]: inactive
Cytotoxicity [8]: inactive
Cytotoxicity [9]: inactive
Cytotoxicity [10]: inactive
Cytotoxicity [11]: inactive
Cytotoxicity [12]: inactive
Cytotoxicity [13]: inactive

COc1cc([C@@H]2c3cc4c(cc3[C@@H](O[C@@H]3O[C@@H]5CO[C@@H](C)O[C@H]5[C@H](O)[C@H]3O)[C@H]3COC(=O)[C@H]23)OCO4)cc(OC)c1O [ETOPOSIDE]
MTD/8 [14]: 10 mg/kg
MTD/2 [15]: 40 mg/kg
MTD/16 [16]: 5 mg/kg
MTD/4 [17]: 20 mg/kg

COC(=O)CCn1c(=O)c(-c2ccc(OC)cc2)cc2c(OC)cc(OC)cc21
IC50 [18]: > 10 µM
IC50 [19]: > 10 µM
MTD [3]: 160 mg/kg
IC50 [20]: > 10 µM
IC50 [21]: > 10 µM
IC50 [22]: > 10 µM
IC50 [23]: > 10 µM
IC50 [24]: > 10 µM
IC50 [25]: > 10 µM
IC50 [26]: > 10 µM
IC50 [27]: > 10 µM
IC50 [28]: > 10 µM
IC50 [29]: > 10 µM

COc1ccc(-c2cc3c(OC)cc(OC)cc3n(CCC(=O)O)c2=O)cc1
IC50 [30]: No effect
IC50 [31]: No effect
IC50 [32]: No effect
MTD [3]: 160 mg/kg
IC50 [33]: No effect
IC50 [34]: No effect
IC50 [35]: No effect
IC50 [36]: No effect
IC50 [37]: No effect
IC50 [38]: No effect
IC50 [39]: No effect
IC50 [40]: No effect
IC50 [41]: No effect

CCN(CC)C(=O)Cn1c(=O)c(-c2ccc(OC)cc2)cc2c(OC)cc(OC)cc21
IC50 [18]: > 10 µM
IC50 [19]: > 10 µM
MTD [3]: 160 mg/kg
IC50 [20]: > 10 µM
IC50 [21]: > 10 µM
IC50 [22]: > 10 µM
IC50 [23]: > 10 µM
IC50 [24]: > 10 µM
IC50 [25]: > 10 µM
IC50 [26]: > 10 µM
IC50 [28]: > 10 µM
IC50 [42]: > 10 µM
IC50 [43]: > 10 µM
